Test [1] addresses T1, Serine/threonine-protein kinase 17B (Homo sapiens) (UniProt O94768).
T1 sequence (whole entry): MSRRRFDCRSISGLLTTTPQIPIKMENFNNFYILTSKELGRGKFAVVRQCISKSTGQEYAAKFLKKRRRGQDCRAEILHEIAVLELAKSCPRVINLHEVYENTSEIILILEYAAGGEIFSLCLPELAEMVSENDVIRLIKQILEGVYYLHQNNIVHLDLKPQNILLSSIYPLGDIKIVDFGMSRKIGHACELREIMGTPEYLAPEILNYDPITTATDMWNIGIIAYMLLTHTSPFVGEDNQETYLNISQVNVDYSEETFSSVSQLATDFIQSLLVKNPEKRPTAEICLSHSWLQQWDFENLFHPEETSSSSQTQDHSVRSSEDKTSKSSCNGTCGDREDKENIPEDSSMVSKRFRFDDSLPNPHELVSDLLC
The test can be described thus: Competitive binding affinity to STK17B (unknown origin) at 10 uM in presence of ATP relative to control.

The target in test [2] is T2, Serine/threonine-protein kinase 17A (Homo sapiens) (UniProt Q9UEE5).
T2 sequence (whole entry): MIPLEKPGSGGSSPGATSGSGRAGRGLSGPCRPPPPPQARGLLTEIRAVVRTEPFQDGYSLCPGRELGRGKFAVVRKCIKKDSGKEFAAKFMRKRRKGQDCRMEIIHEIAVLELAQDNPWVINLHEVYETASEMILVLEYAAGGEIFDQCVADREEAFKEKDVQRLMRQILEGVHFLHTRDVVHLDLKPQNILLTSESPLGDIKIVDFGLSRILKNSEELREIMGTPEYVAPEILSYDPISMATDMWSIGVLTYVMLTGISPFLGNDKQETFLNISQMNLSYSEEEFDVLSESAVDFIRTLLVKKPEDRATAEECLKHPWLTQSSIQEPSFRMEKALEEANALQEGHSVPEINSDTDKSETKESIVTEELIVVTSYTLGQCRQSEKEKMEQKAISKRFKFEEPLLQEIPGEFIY
The test can be described thus: Competitive binding affinity to STK17A (unknown origin) at 10 uM in presence of ATP relative to control.

Test [3] addresses Serine/threonine-protein kinase Nek7 (Homo sapiens, UniProt Q8TDX7). Kind of test: Competitive binding affinity to NEK7 (unknown origin) at 10 uM in presence of ATP relative to control.
Test [4] has as its target Mitogen-activated protein kinase kinase kinase kinase 1 (Homo sapiens) (UniProt Q92918). The test can be described thus: Competitive binding affinity to MAP4K1 (unknown origin) at 10 uM in presence of ATP relative to control.
For test [5], the target named is Serine/threonine-protein kinase 24 (Homo sapiens) (UniProt Q9Y6E0). Kind of test: Competitive binding affinity to MST3 (unknown origin) at 10 uM in presence of ATP relative to control.
Serine/threonine-protein kinase 24 (Homo sapiens), sequence (Q9Y6E0 whole entry, looked up): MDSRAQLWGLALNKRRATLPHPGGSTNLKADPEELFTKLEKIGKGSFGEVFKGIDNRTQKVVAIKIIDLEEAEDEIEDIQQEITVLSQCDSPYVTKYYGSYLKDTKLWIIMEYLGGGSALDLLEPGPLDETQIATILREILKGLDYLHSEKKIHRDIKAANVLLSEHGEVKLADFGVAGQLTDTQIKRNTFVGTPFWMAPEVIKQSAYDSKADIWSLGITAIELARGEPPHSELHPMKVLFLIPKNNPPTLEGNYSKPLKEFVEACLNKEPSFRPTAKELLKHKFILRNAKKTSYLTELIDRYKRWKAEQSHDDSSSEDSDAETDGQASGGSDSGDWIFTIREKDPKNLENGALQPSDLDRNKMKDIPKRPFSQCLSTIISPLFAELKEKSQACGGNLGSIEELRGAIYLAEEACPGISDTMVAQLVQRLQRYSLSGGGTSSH
Test [6] addresses 5'-AMP-activated protein kinase catalytic subunit alpha-2 (Homo sapiens) (UniProt P54646). The test can be described thus: Competitive binding affinity to AMPKalpha2 (unknown origin) at 10 uM in presence of ATP relative to control. In a few lines:
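In vitro ATP-site competition binding assay across a diverse panel of 128 kinases, with each compound tested at a single concentration. Kinase binding is expressed relative to control.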

Test [7] deals with Activin receptor type-2B (Homo sapiens) (UniProt Q13705). Kind of test: Competitive binding affinity to ACVR2B (unknown origin) at 10 uM in presence of ATP relative to control.
Test [8] deals with Non-receptor tyrosine-protein kinase TYK2 (Homo sapiens) (UniProt P29597). The test can be described thus: Competitive binding affinity to TYK2 kinase domain 2 (unknown origin) at 10 uM in presence of ATP relative to control.
Non-receptor tyrosine-protein kinase TYK2 (Homo sapiens), sequence (P29597 whole entry, the tested form may be a part): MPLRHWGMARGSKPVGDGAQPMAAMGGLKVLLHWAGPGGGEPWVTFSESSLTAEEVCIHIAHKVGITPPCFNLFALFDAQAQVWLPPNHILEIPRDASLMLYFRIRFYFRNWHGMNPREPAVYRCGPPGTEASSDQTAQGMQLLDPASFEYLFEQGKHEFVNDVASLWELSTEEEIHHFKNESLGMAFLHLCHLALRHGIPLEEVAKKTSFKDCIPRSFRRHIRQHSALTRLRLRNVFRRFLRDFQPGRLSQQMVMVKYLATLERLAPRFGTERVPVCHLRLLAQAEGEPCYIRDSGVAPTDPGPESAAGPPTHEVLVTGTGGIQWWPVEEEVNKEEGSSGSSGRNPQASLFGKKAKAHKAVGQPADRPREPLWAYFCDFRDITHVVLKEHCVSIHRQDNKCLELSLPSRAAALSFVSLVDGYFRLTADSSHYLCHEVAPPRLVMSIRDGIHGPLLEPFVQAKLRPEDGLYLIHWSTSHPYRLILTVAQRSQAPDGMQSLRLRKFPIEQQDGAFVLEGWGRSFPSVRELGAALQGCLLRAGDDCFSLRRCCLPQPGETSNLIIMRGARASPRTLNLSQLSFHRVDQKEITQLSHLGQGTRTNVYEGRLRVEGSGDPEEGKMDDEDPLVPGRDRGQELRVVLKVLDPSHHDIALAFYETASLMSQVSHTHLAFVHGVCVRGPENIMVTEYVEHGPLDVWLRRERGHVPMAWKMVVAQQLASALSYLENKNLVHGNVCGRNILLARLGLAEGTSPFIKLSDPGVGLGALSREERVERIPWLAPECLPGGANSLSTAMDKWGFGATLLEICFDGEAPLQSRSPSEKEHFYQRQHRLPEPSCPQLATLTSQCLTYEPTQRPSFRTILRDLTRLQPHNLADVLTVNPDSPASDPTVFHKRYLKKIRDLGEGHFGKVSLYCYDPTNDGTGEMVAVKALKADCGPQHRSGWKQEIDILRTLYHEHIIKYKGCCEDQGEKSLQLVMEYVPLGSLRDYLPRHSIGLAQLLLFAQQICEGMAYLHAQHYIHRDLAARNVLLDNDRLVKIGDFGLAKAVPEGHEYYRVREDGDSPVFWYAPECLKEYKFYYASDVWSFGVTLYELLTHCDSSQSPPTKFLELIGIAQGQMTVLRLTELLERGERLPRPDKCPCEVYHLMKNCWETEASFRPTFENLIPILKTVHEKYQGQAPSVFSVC
The target in test [9] is RAC-beta serine/threonine-protein kinase (Homo sapiens) (UniProt P31751). Kind of test: Competitive binding affinity to AKT2 (unknown origin) at 10 uM in presence of ATP relative to control.
In test [10] the target is Protein kinase C theta type (Homo sapiens) (UniProt Q04759). The test can be described thus: Competitive binding affinity to PRKCQ (unknown origin) at 10 uM in presence of ATP relative to control.
Protein kinase C theta type (Homo sapiens), sequence (Q04759 whole entry, looked up): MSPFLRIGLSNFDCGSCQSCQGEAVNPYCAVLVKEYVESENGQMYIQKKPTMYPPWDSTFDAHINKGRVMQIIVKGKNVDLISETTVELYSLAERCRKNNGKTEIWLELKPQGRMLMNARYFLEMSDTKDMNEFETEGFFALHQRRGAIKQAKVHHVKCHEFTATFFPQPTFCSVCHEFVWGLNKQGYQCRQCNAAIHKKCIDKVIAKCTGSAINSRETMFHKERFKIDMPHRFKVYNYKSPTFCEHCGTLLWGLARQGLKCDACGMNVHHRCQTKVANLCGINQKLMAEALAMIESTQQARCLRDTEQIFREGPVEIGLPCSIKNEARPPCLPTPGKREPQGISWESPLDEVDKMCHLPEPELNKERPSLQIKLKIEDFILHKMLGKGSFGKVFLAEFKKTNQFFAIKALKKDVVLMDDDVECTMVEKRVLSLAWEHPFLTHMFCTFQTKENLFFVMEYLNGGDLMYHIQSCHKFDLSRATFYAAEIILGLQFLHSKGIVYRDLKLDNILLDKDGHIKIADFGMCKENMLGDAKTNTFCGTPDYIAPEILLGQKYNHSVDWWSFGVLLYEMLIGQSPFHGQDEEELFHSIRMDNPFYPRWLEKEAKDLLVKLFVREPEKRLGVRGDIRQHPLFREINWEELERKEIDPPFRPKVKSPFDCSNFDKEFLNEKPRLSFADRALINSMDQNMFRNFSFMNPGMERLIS
For test [11], the target named is T3, Activin receptor type-1 (Homo sapiens) (UniProt Q04771).
T3 sequence (whole entry): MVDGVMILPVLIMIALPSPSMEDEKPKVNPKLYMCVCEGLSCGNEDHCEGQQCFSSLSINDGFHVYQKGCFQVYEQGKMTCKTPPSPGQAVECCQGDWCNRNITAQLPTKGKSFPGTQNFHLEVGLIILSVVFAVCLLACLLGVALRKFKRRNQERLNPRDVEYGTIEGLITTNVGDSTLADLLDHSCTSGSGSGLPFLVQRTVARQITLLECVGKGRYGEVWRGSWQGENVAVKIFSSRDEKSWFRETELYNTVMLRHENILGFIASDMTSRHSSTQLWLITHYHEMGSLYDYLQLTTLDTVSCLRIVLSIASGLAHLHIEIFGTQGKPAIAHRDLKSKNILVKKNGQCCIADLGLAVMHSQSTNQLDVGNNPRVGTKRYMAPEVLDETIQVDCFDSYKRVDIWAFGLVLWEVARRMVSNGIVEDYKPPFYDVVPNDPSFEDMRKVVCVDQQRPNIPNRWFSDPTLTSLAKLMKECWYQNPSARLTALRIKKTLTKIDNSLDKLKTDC
Kind of test: Competitive binding affinity to ACVR1 (unknown origin) at 10 uM in presence of ATP relative to control.

The target of test [12] is Serine/threonine-protein kinase PLK3 (Homo sapiens) (UniProt Q9H4B4). Kind of test: Competitive binding affinity to PLK3 (unknown origin) at 10 uM in presence of ATP relative to control.
Serine/threonine-protein kinase PLK3 (Homo sapiens), sequence (Q9H4B4 whole entry, looked up): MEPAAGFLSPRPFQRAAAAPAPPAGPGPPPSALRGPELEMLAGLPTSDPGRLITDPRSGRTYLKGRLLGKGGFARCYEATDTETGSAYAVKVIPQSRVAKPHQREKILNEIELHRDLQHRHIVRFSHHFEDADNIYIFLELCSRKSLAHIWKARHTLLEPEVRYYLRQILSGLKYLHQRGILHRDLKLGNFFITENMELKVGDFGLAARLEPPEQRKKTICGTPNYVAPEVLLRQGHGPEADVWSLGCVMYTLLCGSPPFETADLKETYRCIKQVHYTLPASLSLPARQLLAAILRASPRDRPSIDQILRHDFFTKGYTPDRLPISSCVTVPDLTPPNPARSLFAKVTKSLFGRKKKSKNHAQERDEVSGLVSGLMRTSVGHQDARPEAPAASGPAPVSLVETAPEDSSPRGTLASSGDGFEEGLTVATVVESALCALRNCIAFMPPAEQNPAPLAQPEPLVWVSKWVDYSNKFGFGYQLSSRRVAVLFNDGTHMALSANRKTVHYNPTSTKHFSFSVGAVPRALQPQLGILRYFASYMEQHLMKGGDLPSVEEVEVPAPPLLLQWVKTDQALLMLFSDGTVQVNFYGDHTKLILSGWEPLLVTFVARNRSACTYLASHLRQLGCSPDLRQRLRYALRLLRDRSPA
Test [13] has as its system Epidermal growth factor receptor (Homo sapiens), P00533 [G719C]. The test can be described thus: Competitive binding affinity to EGFR G719C mutant (unknown origin) at 10 uM in presence of ATP relative to control. In short, it runs like this:
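In vitro ATP-site competition binding assay, part of profiling against a diverse panel of 128 kinases. Each compound was tested at a single concentration of 10 µM. Kinome selectivity was summarized as S15 selectivity scores.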

This passage reports inhibition results from ChEMBL document CHEMBL2424622, “Development of amino-pyrimidine inhibitors of c-Jun N-terminal kinase (JNK): kinase profiling guided optimization of a 1,2,3-benzotriazole lead” (Bioorg Med Chem Lett, 2013).

Some results are limits rather than exact numbers.

Epidermal growth factor receptor (Homo sapiens), P00533 [G719C], sequence (P00533 whole entry G719C): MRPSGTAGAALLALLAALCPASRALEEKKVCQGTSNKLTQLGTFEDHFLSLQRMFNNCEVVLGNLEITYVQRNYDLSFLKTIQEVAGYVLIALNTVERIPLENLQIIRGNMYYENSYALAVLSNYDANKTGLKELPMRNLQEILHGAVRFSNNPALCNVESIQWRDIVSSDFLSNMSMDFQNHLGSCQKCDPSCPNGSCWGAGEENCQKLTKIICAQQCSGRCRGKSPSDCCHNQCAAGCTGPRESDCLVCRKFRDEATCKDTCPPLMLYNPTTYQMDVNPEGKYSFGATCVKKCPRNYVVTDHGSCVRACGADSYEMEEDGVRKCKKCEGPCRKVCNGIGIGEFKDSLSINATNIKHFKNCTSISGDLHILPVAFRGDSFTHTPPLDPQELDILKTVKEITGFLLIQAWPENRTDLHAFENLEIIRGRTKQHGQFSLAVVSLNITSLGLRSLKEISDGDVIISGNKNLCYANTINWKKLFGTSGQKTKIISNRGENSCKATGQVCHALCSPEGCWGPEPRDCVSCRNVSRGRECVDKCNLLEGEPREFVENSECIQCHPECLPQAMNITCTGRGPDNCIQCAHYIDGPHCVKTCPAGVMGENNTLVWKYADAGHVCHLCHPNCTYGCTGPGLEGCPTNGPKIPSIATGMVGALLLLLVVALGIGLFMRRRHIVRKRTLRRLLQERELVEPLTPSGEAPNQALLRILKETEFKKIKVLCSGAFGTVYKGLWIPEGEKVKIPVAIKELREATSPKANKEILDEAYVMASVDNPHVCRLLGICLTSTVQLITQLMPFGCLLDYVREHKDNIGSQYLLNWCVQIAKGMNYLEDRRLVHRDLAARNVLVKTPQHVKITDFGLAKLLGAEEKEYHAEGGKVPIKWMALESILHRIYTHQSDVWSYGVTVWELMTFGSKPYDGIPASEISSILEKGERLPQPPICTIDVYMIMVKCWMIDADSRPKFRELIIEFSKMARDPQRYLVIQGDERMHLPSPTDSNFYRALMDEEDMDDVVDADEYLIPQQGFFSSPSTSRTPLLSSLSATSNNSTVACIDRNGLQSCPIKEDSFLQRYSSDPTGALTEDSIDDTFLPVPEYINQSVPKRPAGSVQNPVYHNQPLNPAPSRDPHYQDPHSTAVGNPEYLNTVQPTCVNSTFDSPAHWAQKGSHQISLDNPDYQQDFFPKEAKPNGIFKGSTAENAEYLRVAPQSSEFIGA
5'-AMP-activated protein kinase catalytic subunit alpha-2 (Homo sapiens), sequence (P54646 whole entry, looked up): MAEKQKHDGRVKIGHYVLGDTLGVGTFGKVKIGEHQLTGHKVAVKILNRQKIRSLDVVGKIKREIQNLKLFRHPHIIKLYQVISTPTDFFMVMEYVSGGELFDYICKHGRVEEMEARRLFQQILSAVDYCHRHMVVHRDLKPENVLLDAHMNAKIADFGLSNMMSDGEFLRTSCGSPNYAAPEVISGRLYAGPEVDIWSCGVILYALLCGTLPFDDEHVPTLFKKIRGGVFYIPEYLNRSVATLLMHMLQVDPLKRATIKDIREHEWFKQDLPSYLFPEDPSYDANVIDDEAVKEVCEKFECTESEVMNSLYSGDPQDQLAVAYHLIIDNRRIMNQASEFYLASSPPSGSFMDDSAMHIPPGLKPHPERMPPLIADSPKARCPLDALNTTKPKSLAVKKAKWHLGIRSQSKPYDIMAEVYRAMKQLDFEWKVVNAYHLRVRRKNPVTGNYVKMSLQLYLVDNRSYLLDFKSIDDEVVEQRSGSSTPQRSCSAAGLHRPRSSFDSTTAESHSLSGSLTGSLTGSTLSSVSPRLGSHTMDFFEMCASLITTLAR
Serine/threonine-protein kinase Nek7, sequence (Q8TDX7 whole entry, looked up): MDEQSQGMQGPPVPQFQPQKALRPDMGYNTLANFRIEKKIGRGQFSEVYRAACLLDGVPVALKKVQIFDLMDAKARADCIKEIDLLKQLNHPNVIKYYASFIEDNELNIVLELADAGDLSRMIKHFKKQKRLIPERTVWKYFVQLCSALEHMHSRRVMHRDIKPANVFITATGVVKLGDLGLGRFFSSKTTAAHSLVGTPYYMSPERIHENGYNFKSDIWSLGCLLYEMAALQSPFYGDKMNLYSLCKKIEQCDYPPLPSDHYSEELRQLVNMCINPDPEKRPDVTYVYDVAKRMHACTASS

On to `O=C([C@H]1CC[C@H](Nc2nccc(-n3nnc4ccccc43)n2)CC1)N1CCOCC1`, for which the results for the inhibition in test [1] and in test [2] were under 50% and 97%, respectively.
`CS(=O)(=O)CCCOc1cccc2c1ccn2-c1ccnc(N[C@H]2CC[C@H](C(=O)N3CCC(O)CC3)CC2)n1`: the inhibition (in general, how much of the control response was suppressed) in [3] was over 85%.
`O[C@H]1CC[C@H](Nc2nccc(-n3ccc4ccccc43)n2)CC1`: the inhibition in test [4] was under 50%; in test [5], 83%; in [6] it was under 50%; in [7], under 50%; in test [8] it was under 50%; in [9], under 50%. Moreover, the inhibition in [3], in test [10], in test [11], in test [12] and in [13] was under 50% in each case.
On to `O[C@H]1CC[C@H](Nc2nccc(-n3ncc4ccccc43)n2)CC1`, for which the inhibition was under 50% in test [4]; 78% in [5]; under 50% in test [6]; under 50% in [7]; under 50% in test [8]; under 50% in test [9]. Also, the inhibition in [3], in test [10], in test [11], in test [12] and in test [13] was under 50% throughout.
Consider `O[C@H]1CC[C@H](Nc2nccc(-c3n[nH]c4ccccc34)n2)CC1`, for which the inhibition in test [4] was 97%; in [6], 89%; in [1], 99%; in [7] it was under 50%; in test [8], 86%; in test [9] it was under 50%. Further, the inhibition in test [11] is under 50%; in test [12], under 50%; in test [13], under 50%; in test [2] it was 100%.
Take `N[C@H]1CC[C@H](Nc2nccc(-n3nnc4ccccc43)n2)CC1`: the inhibition in [1] stood at 92%; in [2] it was 100%.
With `O[C@H]1CC[C@H](Nc2nccc(-n3nnc4ccccc43)n2)CC1`, the inhibition in test [4] was under 50%; in test [5] it was 78%; in [6], 74%; in test [7], 74%; in test [8], under 50%; in test [9] it was under 50%. Besides, the inhibition in test [3] is 93%; in test [10], under 50%; in test [11], under 50%; in test [12] it was 68%; in [13] it was under 50%.
